In ChEMBL document CHEMBL1122828, “Resolution and absolute configuration of the potent dopamine agonist N,N-diethyl-N'-[(3 alpha, 4a alpha, 10a beta)-1,2,3,4,4a,5,10,10a- -octahydro-6-hydroxy-1-propyl-3-benzo[g]quinolinyl]sulfamide” (J Med Chem, 1985) one finds IC50, ED50 and ID50 data, which are given here for five compounds.

Molecules are shown by their SMILES.

Assay [1] concerns the target T1, Adrenergic receptor alpha-1 (Rattus norvegicus, UniProt P15823+P23944+P43140).
T1 sequence (P15823 whole entry): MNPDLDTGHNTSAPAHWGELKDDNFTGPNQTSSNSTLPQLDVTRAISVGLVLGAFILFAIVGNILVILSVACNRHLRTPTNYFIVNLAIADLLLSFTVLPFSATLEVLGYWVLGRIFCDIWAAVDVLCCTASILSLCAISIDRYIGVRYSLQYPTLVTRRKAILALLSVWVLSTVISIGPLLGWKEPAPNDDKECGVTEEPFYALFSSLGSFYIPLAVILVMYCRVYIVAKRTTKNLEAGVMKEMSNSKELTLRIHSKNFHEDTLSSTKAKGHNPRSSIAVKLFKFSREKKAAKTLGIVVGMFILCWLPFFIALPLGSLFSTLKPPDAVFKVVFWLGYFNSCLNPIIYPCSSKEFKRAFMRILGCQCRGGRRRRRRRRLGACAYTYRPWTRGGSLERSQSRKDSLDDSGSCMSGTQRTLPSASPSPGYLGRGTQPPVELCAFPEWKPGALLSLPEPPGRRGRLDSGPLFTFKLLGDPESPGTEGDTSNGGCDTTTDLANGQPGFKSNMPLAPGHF
T1 sequence (P23944 whole entry): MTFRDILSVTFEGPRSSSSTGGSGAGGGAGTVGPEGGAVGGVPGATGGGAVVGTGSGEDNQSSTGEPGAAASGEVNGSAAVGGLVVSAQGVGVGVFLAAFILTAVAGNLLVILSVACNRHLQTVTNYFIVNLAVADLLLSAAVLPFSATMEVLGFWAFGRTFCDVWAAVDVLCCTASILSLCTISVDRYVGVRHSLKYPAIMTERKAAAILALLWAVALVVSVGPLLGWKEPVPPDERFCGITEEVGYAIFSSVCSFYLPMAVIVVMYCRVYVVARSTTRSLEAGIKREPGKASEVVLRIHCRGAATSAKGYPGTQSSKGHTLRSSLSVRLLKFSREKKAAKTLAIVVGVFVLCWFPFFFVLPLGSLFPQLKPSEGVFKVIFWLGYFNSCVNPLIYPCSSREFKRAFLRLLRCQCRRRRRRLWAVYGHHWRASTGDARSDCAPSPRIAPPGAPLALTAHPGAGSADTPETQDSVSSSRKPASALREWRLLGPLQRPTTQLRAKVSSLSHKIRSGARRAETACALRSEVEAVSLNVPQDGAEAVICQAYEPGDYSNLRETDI
T1 sequence (P43140 whole entry): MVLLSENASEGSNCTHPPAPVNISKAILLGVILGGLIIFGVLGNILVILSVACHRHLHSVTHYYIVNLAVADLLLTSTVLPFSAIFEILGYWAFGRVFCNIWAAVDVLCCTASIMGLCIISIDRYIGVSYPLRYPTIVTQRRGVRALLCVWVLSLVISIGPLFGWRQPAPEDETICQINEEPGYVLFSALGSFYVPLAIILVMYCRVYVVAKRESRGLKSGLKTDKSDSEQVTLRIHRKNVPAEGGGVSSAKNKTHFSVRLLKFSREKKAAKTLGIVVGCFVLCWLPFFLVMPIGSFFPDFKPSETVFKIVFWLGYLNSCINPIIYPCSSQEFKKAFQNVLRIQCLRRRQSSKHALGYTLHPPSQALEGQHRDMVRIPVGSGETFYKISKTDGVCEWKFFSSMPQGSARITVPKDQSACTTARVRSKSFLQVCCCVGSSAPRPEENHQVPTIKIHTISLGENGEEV
The assay is described as follows: In vitro inhibitory activity was evaluated against,[3H]WB 4101 whole rat brain alpha 1-adrenoceptor. The essentials: (§1)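 Radioligand displacement used brain homogenates. Four to six test concentrations were each incubated in triplicate. IC50 in nM came from weighted regression analysis.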

The test system of assay [2] is Rattus norvegicus. The assay is described as follows: Compound was evaluated for the in vivo inhibition of basal prolactin secretion for a time 30 min after injection in male rats. Format: functional. Particulars: 0.5 h, read-out: ID50 (the source's name).
In assay [3] the test system is Rattus norvegicus. The assay is described as follows: Compound was evaluated for the in vivo inhibition of basal prolactin secretion for a time 4 hr after injection in male rats. The format is functional. Particulars: read-out: ID50 (the source's name). The essentials:
(§2)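 Adult male SIV 50 rats were housed singly from the day before, with light from 4 a.m. to 6 p.m. They got a single sc injection and were decapitated 4 h later. Trunk blood was taken and serum pooled from 3 rats per group, with 1–3 groups per dose. Prolactin was measured by double-antibody RIA against NIH rat Prl RP-1. The dose giving a 50% fall in serum prolactin was estimated graphically.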

Assay [4] concerns Rattus norvegicus. The assay is described as follows: Compound was evaluated for the in vivo inhibition of basal prolactin secretion for a time 60 min after injection in male rats. As to conditions: 1 h, read-out: ID50 (the source's name). Format: functional.
Assay [5] addresses Serotonin (5-HT) receptor. The assay is described as follows: In vitro inhibitory activity was evaluated against,[3H]serotonin (5-HT) whole rat brain serotonin receptor.
Assay [6] concerns the target Serotonin (5-HT) receptor. The assay is described as follows: In vitro inhibitory activity was evaluated against,[3H]spiperone rat frontal cortex (SPFC) serotonin receptor. The format is tissue-based.
Assay [7] deals with T2, Adrenergic receptor alpha-2 (Rattus norvegicus, UniProt P22086+P19328+P22909).
T2 sequence (P22086 whole entry): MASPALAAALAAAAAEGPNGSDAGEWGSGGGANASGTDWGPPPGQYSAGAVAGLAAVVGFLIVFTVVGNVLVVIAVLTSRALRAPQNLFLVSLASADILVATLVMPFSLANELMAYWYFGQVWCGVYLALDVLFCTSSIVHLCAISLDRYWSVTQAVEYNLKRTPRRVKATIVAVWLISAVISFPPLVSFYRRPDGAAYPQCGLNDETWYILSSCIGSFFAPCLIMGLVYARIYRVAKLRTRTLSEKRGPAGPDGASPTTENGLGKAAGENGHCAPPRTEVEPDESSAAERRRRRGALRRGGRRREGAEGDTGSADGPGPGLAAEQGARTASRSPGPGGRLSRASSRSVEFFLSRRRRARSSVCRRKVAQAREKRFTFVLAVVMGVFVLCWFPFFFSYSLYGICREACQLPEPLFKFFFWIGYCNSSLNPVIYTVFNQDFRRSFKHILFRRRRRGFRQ
T2 sequence (P19328 whole entry): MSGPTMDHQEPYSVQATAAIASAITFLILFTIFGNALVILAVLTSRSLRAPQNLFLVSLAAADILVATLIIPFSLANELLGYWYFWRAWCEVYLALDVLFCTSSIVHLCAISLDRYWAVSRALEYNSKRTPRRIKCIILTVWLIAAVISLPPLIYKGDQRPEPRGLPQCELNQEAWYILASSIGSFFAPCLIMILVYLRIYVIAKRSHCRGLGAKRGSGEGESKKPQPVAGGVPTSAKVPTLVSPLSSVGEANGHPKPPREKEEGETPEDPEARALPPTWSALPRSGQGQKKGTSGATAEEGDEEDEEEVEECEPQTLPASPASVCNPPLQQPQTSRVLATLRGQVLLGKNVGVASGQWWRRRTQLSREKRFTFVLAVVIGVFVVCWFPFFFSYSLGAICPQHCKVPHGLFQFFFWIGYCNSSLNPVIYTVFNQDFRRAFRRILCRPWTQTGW
T2 sequence (P22909 whole entry): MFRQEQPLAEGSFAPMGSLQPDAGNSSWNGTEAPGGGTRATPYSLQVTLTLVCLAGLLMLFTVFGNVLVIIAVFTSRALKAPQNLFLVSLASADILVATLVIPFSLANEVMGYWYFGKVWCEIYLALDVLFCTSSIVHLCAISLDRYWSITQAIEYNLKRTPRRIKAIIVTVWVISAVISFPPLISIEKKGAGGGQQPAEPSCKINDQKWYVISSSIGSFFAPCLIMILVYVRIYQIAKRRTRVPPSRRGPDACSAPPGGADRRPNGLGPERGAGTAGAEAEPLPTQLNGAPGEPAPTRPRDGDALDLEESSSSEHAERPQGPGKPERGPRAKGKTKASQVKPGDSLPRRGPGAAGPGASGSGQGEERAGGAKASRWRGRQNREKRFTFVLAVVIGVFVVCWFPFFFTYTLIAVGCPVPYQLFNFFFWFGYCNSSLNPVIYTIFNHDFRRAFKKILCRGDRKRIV
The assay is described as follows: In vitro inhibitory activity was evaluated against,[3H]clonidine (Clon) rat brain minus cerebellum Alpha-2 adrenergic receptor. The format is tissue-based. The essentials: as §1

Assay [8] addresses T3, Dopamine receptor (Bos taurus, UniProt Q95136+P20288). The assay is described as follows: In vitro inhibitory activity was evaluated against,[3H]dopamine (DA),calf caudate dopamine receptor. The format is protein assay. The essentials: as §1
Assay [9] has as its target T3, Dopamine receptor. The assay is described as follows: In vitro inhibitory activity was evaluated against,[3H]spiperone calf caudate (SPC) dopamine receptor. The format is protein assay. The essentials: as §1
Assay [10] relates to Rattus norvegicus. The assay is described as follows: Compound was evaluated for the in vivo inhibition of basal prolactin for a time 4 hr after injection in male rats. Format: functional. Summed up: as §2
In assay [11] the target is T3, Dopamine receptor. The assay is described as follows: In vitro inhibitory activity was evaluated against [3H]dopamine (DA) calf caudate dopamine receptor. The format is protein assay. The essentials:
as §1

The target in assay [12] is T3, Dopamine receptor. The assay is described as follows: In vitro inhibitory activity was evaluated against [3H]spiperone calf caudate (SPC) dopamine receptor. Format: protein assay. Summed up: as §1

Regarding `CN1CCc2cccc3c2[C@H]1Cc1ccc(O)c(O)c1-3` [APOMORPHINE], the 50% inhibitory concentration (IC50) is 7.75 µM in assay [1], > 10 µM in assay [5] and 4.5 µM in assay [6]. For the same compound, the ED50 in the assay with Rattus norvegicus [2] is 0.058 mg/kg; with Rattus norvegicus [3] it was > 10 mg/kg; in the assay with Rattus norvegicus [4], 0.081 mg/kg.

For the compound `CCCN1CC(NS(=O)(=O)N(CC)CC)CC2Cc3c(O)cccc3CC21` (stereo in doubt; -1) [QUINAGOLIDE], the IC50 was 6 µM in assay [1], 7.4 µM in assay [7], 0.075 µM against Dopamine receptor [8] and 0.019 µM on Dopamine receptor [9]. In the assay with Rattus norvegicus [10], this compound registered an ID50 of 0.0018 mg/kg.

For `CCN(CC)S(=O)(=O)N[C@H]1C[C@@H]2c3cccc4[nH]cc(c34)C[C@H]2N(C)C1` [ETISULERGINE], the IC50 is 3.3 µM in [1]; 0.48 µM in [7]; 0.12 µM on Dopamine receptor [8]; 0.025 µM against Dopamine receptor [9]; > 5 µM in [5]; 0.026 µM in [6]. Moreover, in the assay on Rattus norvegicus [10] (Rattus norvegicus, 4 h, read-out: ID50 (the source's name)), the ED50 is 0.0014 mg/kg.

In the case of `CCCN1CC(NS(=O)(=O)N(CC)CC)CC2Cc3c(O)cccc3CC21` (stereo in doubt; (+)1) [QUINAGOLIDE], the 50% inhibitory concentration (IC50) is > 10 µM in assay [1], > 10 µM in [7], > 100 µM on Dopamine receptor [11] and > 10 µM against Dopamine receptor [12]. The ED50 with Rattus norvegicus [3] was > 3 mg/kg.

Consider `CCCN1CC(NS(=O)(=O)N(CC)CC)CC2Cc3c(O)cccc3CC21` (racemic) [QUINAGOLIDE], for which the half-inhibitory concentration (IC50) is 7.8 µM in assay [1], 5.6 µM in assay [7], 0.19 µM against Dopamine receptor [8] and 0.048 µM against Dopamine receptor [9]. The compound further showed an ID50 with Rattus norvegicus [10] of 0.005 mg/kg.

Usually IC50 stands for the concentration at which inhibition is half-maximal. A high value points to weaker potency in that assay.
